Source: PubChem
bIAP inh = blocks bovine intestinal alkaline phosphatase activity. purified bovine IAP, CDP-star luminescence, 30 min. inhibition, % at 20 µM. 190,000 tested, under 10 active;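 active = over 50% inhibition of intestinal alkaline phosphatase at 20 µM in the single-dose screen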
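System: Purified bovine intestinal alkaline phosphatase (IAP) enzyme | Input: IAP diluted 1/65,000,000 in the well | Also added: CDP-star chemiluminescent phosphatase substrate, 30 µM final | Dosing: 20 µM single dose | Times: Enzyme reaction for 30 min at room temperature | Detection: Luminescence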
bIAP activator = intestinal alkaline phosphatase (bovine) activation. purified bovine IAP, CDP-star luminescence, 30 min; stronger effect = higher value; fold of DMSO-control signal, blank-subtracted. AID 1016. activation factor at 20 µM. actives 0.17% (n = 200,000);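 active = activation factor of 2 or more at 20 µM, a signal rise over negative controls twice the positive control's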
mIAP act = mouse IAP activation | AID 2805 | muIAP, CDP-Star luminescence, 30 min; stronger effect = higher value; 1 = vehicle-only enzyme signal, 0 = enzyme-free wells | actives 0.24% (n = 330,000) | activation factor at 10 µM;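 active = activation factor of at least 2 at 20 µM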
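Assay system: mouse IAP enzyme; Reagent: CDP-Star chemiluminescent phosphatase substrate; Compound: DMSO-dissolved test compounds; Incubation: 30 min, room temperature; Technique: luminescence from enzymatic CDP-Star hydrolysis; Controls: DMSO-only wells and no-enzyme negative control.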
hIAP inh = human IAP inhibition | inhibition, % at 10 µM | actives 0.12% (n = 330,000) | AID 2544 | purified IAP, CDP-Star luminescence, 30 min;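 active = inhibition reaching a set limit with compound at 10 µM in the primary screen, cut at about 35% in these data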;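 also: plate controls were DMSO wells with enzyme for no effect and no-enzyme buffer wells for full effect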
Target sequence (P09923 whole entry, looked up): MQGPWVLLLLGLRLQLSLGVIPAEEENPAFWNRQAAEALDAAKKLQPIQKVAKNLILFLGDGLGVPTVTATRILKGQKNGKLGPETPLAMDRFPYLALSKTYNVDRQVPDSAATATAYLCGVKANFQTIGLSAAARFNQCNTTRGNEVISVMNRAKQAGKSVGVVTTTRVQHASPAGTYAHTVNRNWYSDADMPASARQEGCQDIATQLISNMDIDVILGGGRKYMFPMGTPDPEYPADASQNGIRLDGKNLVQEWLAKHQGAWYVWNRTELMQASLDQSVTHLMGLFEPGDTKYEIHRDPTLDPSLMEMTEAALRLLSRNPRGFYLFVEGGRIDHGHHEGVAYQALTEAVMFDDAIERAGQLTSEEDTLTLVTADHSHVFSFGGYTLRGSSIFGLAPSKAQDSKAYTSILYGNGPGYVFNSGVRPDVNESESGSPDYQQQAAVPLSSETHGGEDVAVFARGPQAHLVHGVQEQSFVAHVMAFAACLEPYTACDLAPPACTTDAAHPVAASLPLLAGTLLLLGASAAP
hIAP act = human IAP activation | P09923 | purified human IAP, CDP-Star luminescence, 30 min; stronger effect = higher value; 1 = vehicle-only enzyme, 0 = enzyme-free background | activation factor at 10 µM | actives 0.16% (n = 330,000) | AID 2524;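 active = activation factor of the enzyme at least 2-fold when tested at 20 µM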
mIAP block = blocks mouse intestinal alkaline phosphatase; purified mouse IAP, CDP-Star luminescence, 30 min; inhibition, % at 10 µM; actives 0.2% (n = 330,000);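 active = inhibition of at least 40% at 10 µM in the primary screen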;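 also: plate controls were DMSO with enzyme for no effect and no enzyme wells for full effect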
* hit, by the source's call; x = no result given. In the library only some 0.77% were active in any assay of this set; here they are far more common.

SMILES	bIAP inh	bIAP activator	mIAP act	hIAP inh	hIAP act	mIAP block
COc1cc(NC(=O)CN(c2cc(C)cc(C)c2)S(=O)(=O)c2c(C)noc2C)cc(OC)c1	9.6	0.9	2.98*	11.9	0.881	-198.3
Cc1ccc2ncccc2c1	x	x	1.1	-9.1	1.09	-9.8
CC1(C)Oc2ccc3ccc(=O)oc3c2/C(=C/Nc2ccccc2)C1=O	16.0	0.8	0.594	3.8	0.962	40.6*
CCCN(C(=O)COc1ccc(C(C)=O)cc1OC)C1CCS(=O)(=O)C1 (stereo unspecified)	x	x	1.18	-30.8	1.31	-18.2
CC(NC(=O)CCn1ccc2cc(S(=O)(=O)N3CCCC3)ccc21)c1ccccc1 (stereo unspecified)	x	x	1.05	17.2	0.828	-5.0
Cc1ccc(NC(=O)Nc2ccc(F)c(Cl)c2)cc1	30.9	0.7	2.88*	-13.6	1.14	-187.6
O=C(Nc1ccc(Cl)cc1)NC1CCCC1Cc1ccco1 (stereo unspecified)	-10.3	1.1	2.78*	-16.1	1.16	-177.9
COc1ccc(C2=NOC(Cn3nc(C(=O)NCc4cccc(Br)c4)cc3-c3ccccc3)C2)cc1 (stereo unspecified)	x	x	1.18	2.2	0.978	-18.2
O=C(NCc1cccc(Br)c1)c1cc(-c2ccccc2)nn1CC1CC(c2cccc([N+](=O)[O-])c2)=NO1 (stereo unspecified)	x	x	0.933	16.0	0.84	6.7
Cc1cccc(NC(=S)NCC(C)CSc2ccc(Cl)cc2)c1 (stereo unspecified)	34.6	0.7	3.25*	-37.5	1.38	-224.8
N#Cc1c(NC(=O)CSc2ncnc3sccc23)oc(-c2ccco2)c1-c1ccco1	-2.0	1	0.302	12.3	0.877	69.8*
CCOC(=O)CCNCc1ccc(F)cc1	1.4	1	1.13	1.9	0.981	-13.4
Cc1cc([N+](=O)[O-])cc(/C=N\NC(=O)C2COc3ccccc3O2)c1O (stereo unspecified)	x	x	0.585	-33.8	1.34	41.5*
COc1ccc(C2C(C(=O)Nc3cc(OC)c(OC)c(OC)c3)c3ccccc3C(=O)N2C)cc1 (stereo unspecified)	-123.4	2.2*	2.02*	-35.6	1.36	-101.7
COc1ccc(OCC(=O)NNC(=O)c2nn(C)c(=O)c3ccccc23)cc1	-5.6	1.1	0.909	-21.6	1.22	9.1
CC(C)OC(=O)/C(C#N)=C/c1ccc(-c2ccc(SC(F)F)cc2)o1	-0.1	1	0.866	-4.0	1.04	13.4
Cc1ccc(NC(=O)Nc2ccc3c(c2)N(C)C(=O)CS3)cc1C	-4.8	1	3.09*	-28.1	1.28	-208.9
Cc1cc(C)cc(NC(=O)Nc2ccc(N3CCCCC3)cc2)c1	x	x	2*	-17.8	1.18	-100.4
CCN(C(=O)CCN1C(=O)/C(=C/c2ccccc2)SC1=S)C1CCS(=O)(=O)C1 (stereo unspecified)	x	x	0.812	-25.6	1.26	18.8
Fc1ccccc1NC(=S)NCc1ccc(Cl)cc1	x	x	1.51	-11.6	1.12	-51.0
O=C(CCN1C(=O)/C(=C/c2ccccc2)SC1=S)NC1CCS(=O)(=O)C1 (stereo unspecified)	x	x	0.951	-30.9	1.31	4.9
CCn1c(C)cc(/C=C2/SC(=S)NC2=O)c1C	11.5	0.9	0.484	21.0	0.79	51.6*
CC(Cc1cccs1)NC(=O)Nc1cccc(Cl)c1 (stereo unspecified)	30.5	0.7	2.27*	5.7	0.943	-127.3
O=C(NCCCn1ccnc1)c1cn(-c2ccccc2)nc1-c1ccc(F)cc1	-115.1	2.2*	1.28	-20.8	1.21	-28.3
CC(Cc1cccs1)NC(=S)Nc1ccccc1 (stereo unspecified)	4.8	1	1.1	8.6	0.914	-10.2
CC(C)CC(C(=O)Nc1cccc(O)c1)N1C(=O)c2ccccc2C1=O (stereo unspecified)	x	x	0.935	6.0	0.94	6.5
O=C(Nc1cccc(Cl)c1)Nc1cc(S(=O)(=O)N2CCOCC2)ccc1N1CCCC1	-2.1	1	3.72*	-18.2	1.18	-272.3
Clc1ccc(-n2nnc(-c3cccnc3Cl)n2)cc1Cl	9.7	0.9	0.508	4.7	0.953	49.2*
CN(C)S(=O)(=O)c1cccc(NC(=S)NC23CC4CC(CC(C4)C2)C3)c1	x	x	2.74*	-13.9	1.14	-174.3
